Molecules are shown by their SMILES. The source made the active and inactive calls.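 How the source made its calls, unless noted: active means viability at or under a set limit in both replicates, limit being median viability minus 3 SD (cut at about 48% in these data, passing the limit was not always enough); inconclusive means at or under the limit in just one replicate; inactive means at or above the limit in both replicates.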

One experiment in a line: HUVEC growth inhibition – cell-based, human, primary screen (AID 575;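 active means viability at or below 30% in both replicate assays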;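 further: 100% = median of untreated cell wells with 0.1% DMSO on each plate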). To be noted: HUVEC proliferation, CellTiter-Glo luminescence, 72 h; at 10 µM; stronger effect = lower value. In a few lines: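 System: primary human umbilical vein endothelial cells; Quantity: 1250 endothelial cells in each well; Buffer or medium: supplemented EBM, 2% fetal bovine serum; Doses: one dose, 10 µM final, 0.1% DMSO; Incubation: 72 h compound incubation; Technique: ATP-based CellTiter-Glo luminescent read; Evaluation: percent of median DMSO-control luminescence; Controls: vehicle and MePR control wells.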
A general note: In ATP-based viability assays light output follows the ATP content of the culture.
A word on the viability: it is a read-out of living cells in per cent, often relative to untreated cells. Take `COCCOC(=O)C1=C(C)Nc2ncnn2C1c1ccc(F)cc1` (stereo not given): the viability was 103% (inactive).

In the case of `CCC(=O)N[C@@H]1CC(C(C)(C)NC(=O)CC)CC=C1C` (stereo not given in full), the viability was 93.4% (inactive).

Take `O=C(CCCCCN1C(=O)CCC1=O)NCc1ccccc1`: the viability is 100% (inactive).

For `O=C(Cn1ccc2ccccc2c1=O)NCCC(=O)NC1CCN(Cc2ccccc2)CC1`, the viability was 107% (inactive).

Regarding `Cc1ccc(C)c(N2CCN(C(=O)CCCn3c(=S)[nH]c4cc5c(cc4c3=O)OCO5)CC2)c1`, the viability was 62.5% (inactive).

With `COC(=O)C1C(=O)c2c([nH]c(C(=O)OCCOC(C)C)c2C)CC1C` (stereo not given), the viability is 97.8% (inactive).

As for `CCOC(=O)c1c(C)[nH]c(C)c1C(=O)COc1ccc(NC(=O)c2ccco2)cc1`, the viability is 91.8% (inactive).

`CN1CCCN(C(=O)c2cc(=O)[nH]c3ccccc23)c2nc3ccccc3nc21`: the viability was 84.2% (inactive).

`O=C(Nc1cccnc1)c1ccc2c(c1)C(=O)N(Cc1cccnc1)C2=O`: the viability was 103% (inactive).

In the case of `CCCCn1c(SCC(=O)Nc2cc(C)on2)nnc1-c1cccnc1`, the viability is 87.8% (inactive).

Consider `Nc1nc(-c2ccccc2Br)cs1`, for which the viability was 86.3% (inactive).

For `CCOc1ccc(NC(=O)CN(C)S(=O)(=O)c2cccs2)cc1`, the viability is 101% (inactive).

Take `Cc1sc(NC(=O)CSc2nc(N)n(CC(=O)c3ccccc3)n2)c(C#N)c1C`: the viability was 103% (inactive).

As to `CCOC(=O)C1=C(C)Nc2ncnn2C1c1cc(OC)ccc1OC` (stereo not given), the viability was 84.6% (inactive).

On to `O=S(=O)(NCc1ccccc1)c1ccc2c(c1)OCCO2`, for which the viability is 97.1% (inactive).

On to `CC1(C)Cc2c(sc3c2C2=NCCN2C=N3)CO1`, for which the viability is 91.5% (inactive).

With `Cc1ccccc1CN1CCN(CC(=O)NCc2ccccc2)C1=O`, the viability was 97.9% (inactive).

As for `Cc1nc2ccccc2cc1C(=O)NCc1ccco1`, the viability was 91.3% (inactive).

Regarding `O=C(NCc1cccnc1)C1c2ccccc2C(=O)N1Cc1ccco1` (stereo not given), the viability was 92% (inactive).

With `CC(C(=O)N1CCc2ccccc21)N1CCc2ccccc2C1` (stereo not given), the viability is 93.7% (inactive).

In the case of `Cc1ccc2cc(C#N)c(NCCCNC(=O)C3CCCO3)nc2c1` (stereo not given), the viability is 104% (inactive).

For the compound `Nn1c(SCC(=O)Nc2ccc3c(c2)OCO3)nnc1C1CC1`, the viability is 105% (inactive).

Regarding `COc1ccc(C2C(C(=O)c3sc(C)nc3C)=C(O)C(=O)N2CCN2CCOCC2)cc1` (stereo not given), the viability is 111% (inactive).

As for `O=C(O)c1cccc(CN2C(=O)SC(Nc3ccccc3)C2=O)c1` (stereo not given), the viability is 83% (inactive).

For `Nc1c(S(=O)(=O)c2cccs2)c2nc3ccccc3nc2n1CC1CCCO1` (stereo not given), the viability is 85.2% (inactive).

Take `O=C(Nc1ccc(OC(=O)c2ccco2)cc1)c1ccco1`: the viability was 103% (inactive).

Regarding `COC(=O)Cn1cnc2c(nnn2-c2ccc(C)cc2)c1=O`, the viability is 112% (inactive).

Turning to `O=C(Nc1nc2c(s1)CCc1ccccc1-2)c1cccs1`, the viability was 72.2% (inactive).

Take `Cc1cccc(OCCCc2c(C)n[nH]c2C)c1`: the viability is 121% (inactive).

Turning to `O=C(CN1CCC(NC(=O)c2ccc(F)cc2)CC1)NCc1ccccc1F`, the viability was 91.5% (inactive).

For the compound `CCCCc1ccc(NC(=O)c2c(C)noc2C)cc1`, the viability was 96% (inactive).

In the case of `CC1=Nn2c(nnc2-c2ccccn2)SC1`, the viability is 88.7% (inactive).

As for `O=c1oc2ccccc2n1CCn1c2ccccc2c2nc3ccccc3nc21`, the viability was 53.2% (inactive).

Regarding `COc1ccc(N2CCN(C(c3cccs3)c3nnnn3C3CCCC3)CC2)cc1` (stereo not given), the viability was 69.3% (inactive).

For `CCc1ccc2c(CN(CC)Cc3nc4ccccc4c(=O)[nH]3)cc(=O)oc2c1`, the viability was 75.4% (inactive).

As to `COc1ccc(OC)c(N(CC(=O)N2CCN(c3cc(Cl)ccc3C)CC2)S(C)(=O)=O)c1`, the viability was 78.2% (inactive).

In the case of `COC(=O)c1ccc(COc2ncnc3c(Cl)cc(Cl)cc23)o1`, the viability was 95.4% (inactive).

Regarding `O=C1CC(c2cccc(Cl)c2)Cc2nc(N3CCN(c4ccccc4)CC3)ncc21` (stereo not given), the viability was 95.7% (inactive).

Turning to `COc1ccccc1Oc1coc2c(CN3CCN(C)CC3)c(O)ccc2c1=O`, the viability was 96.1% (inactive).

In the case of `CCOC(=O)Nc1ccc2c(CN3C(=O)NC4(CCCC4)C3=O)cc(=O)oc2c1`, the viability was 89.2% (inactive).

A short description of the next experiment: growth inhibitors of H69AR lung tumor, primary screen, human, duplicate replicates (AID 580).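 Further: 100% = mean luminescence of untreated wells and 0% = no signal.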 Particulars: H69AR lung tumor cells viability, ATP luminescence, 72 h; at 10 µM; stronger effect = lower value.
For the compound `COCCOC(=O)C1=C(C)Nc2ncnn2C1c1ccc(F)cc1` (stereo not given), the viability is 85.8% (inactive).

On to `CCC(=O)N[C@@H]1CC(C(C)(C)NC(=O)CC)CC=C1C` (stereo not given in full), for which the viability was 86.4% (inactive).

Regarding `O=C(CCCCCN1C(=O)CCC1=O)NCc1ccccc1`, the viability was 98.2% (inactive).

Take `O=C(Cn1ccc2ccccc2c1=O)NCCC(=O)NC1CCN(Cc2ccccc2)CC1`: the viability was 100% (inactive).

Take `Cc1ccc(C)c(N2CCN(C(=O)CCCn3c(=S)[nH]c4cc5c(cc4c3=O)OCO5)CC2)c1`: the viability was 94% (inactive).

Regarding `COC(=O)C1C(=O)c2c([nH]c(C(=O)OCCOC(C)C)c2C)CC1C` (stereo not given), the viability is 99.5% (inactive).

For `CCOC(=O)c1c(C)[nH]c(C)c1C(=O)COc1ccc(NC(=O)c2ccco2)cc1`, the viability was 86.9% (inactive).

On to `CN1CCCN(C(=O)c2cc(=O)[nH]c3ccccc23)c2nc3ccccc3nc21`, for which the viability was 79.9% (inactive).

In the case of `O=C(Nc1cccnc1)c1ccc2c(c1)C(=O)N(Cc1cccnc1)C2=O`, the viability is 102% (inactive).

`CCCCn1c(SCC(=O)Nc2cc(C)on2)nnc1-c1cccnc1`: the viability is 104% (inactive).

For `Nc1nc(-c2ccccc2Br)cs1`, the viability is 91.5% (inactive).

On to `CCOc1ccc(NC(=O)CN(C)S(=O)(=O)c2cccs2)cc1`, for which the viability was 93.9% (inactive).

As for `Cc1sc(NC(=O)CSc2nc(N)n(CC(=O)c3ccccc3)n2)c(C#N)c1C`, the viability is 90.4% (inactive).

In the case of `CCOC(=O)C1=C(C)Nc2ncnn2C1c1cc(OC)ccc1OC` (stereo not given), the viability is 81.8% (inactive).

For `O=S(=O)(NCc1ccccc1)c1ccc2c(c1)OCCO2`, the viability was 76.8% (inactive).

As for `CC1(C)Cc2c(sc3c2C2=NCCN2C=N3)CO1`, the viability is 90.9% (inactive).

`Cc1ccccc1CN1CCN(CC(=O)NCc2ccccc2)C1=O`: the viability was 89.9% (inactive).

For `Cc1nc2ccccc2cc1C(=O)NCc1ccco1`, the viability is 93.3% (inactive).

`O=C(NCc1cccnc1)C1c2ccccc2C(=O)N1Cc1ccco1` (stereo not given): the viability was 92.9% (inactive).

Take `CC(C(=O)N1CCc2ccccc21)N1CCc2ccccc2C1` (stereo not given): the viability was 91.6% (inactive).

As to `Cc1ccc2cc(C#N)c(NCCCNC(=O)C3CCCO3)nc2c1` (stereo not given), the viability is 99% (inactive).

As to `Nn1c(SCC(=O)Nc2ccc3c(c2)OCO3)nnc1C1CC1`, the viability was 94.2% (inactive).

Regarding `COc1ccc(C2C(C(=O)c3sc(C)nc3C)=C(O)C(=O)N2CCN2CCOCC2)cc1` (stereo not given), the viability is 102% (inactive).

For the compound `O=C(O)c1cccc(CN2C(=O)SC(Nc3ccccc3)C2=O)c1` (stereo not given), the viability was 103% (inactive).

As to `Nc1c(S(=O)(=O)c2cccs2)c2nc3ccccc3nc2n1CC1CCCO1` (stereo not given), the viability is 85.9% (inactive).

Turning to `O=C(Nc1ccc(OC(=O)c2ccco2)cc1)c1ccco1`, the viability was 85.3% (inactive).

As to `COC(=O)Cn1cnc2c(nnn2-c2ccc(C)cc2)c1=O`, the viability was 94.7% (inactive).

Consider `O=C(Nc1nc2c(s1)CCc1ccccc1-2)c1cccs1`, for which the viability is 82.9% (inactive).

Turning to `Cc1cccc(OCCCc2c(C)n[nH]c2C)c1`, the viability is 98.7% (inactive).

Consider `O=C(CN1CCC(NC(=O)c2ccc(F)cc2)CC1)NCc1ccccc1F`, for which the viability was 103% (inactive).

In the case of `CCCCc1ccc(NC(=O)c2c(C)noc2C)cc1`, the viability is 89.4% (inactive).

As to `CC1=Nn2c(nnc2-c2ccccn2)SC1`, the viability is 99.5% (inactive).

For the compound `O=c1oc2ccccc2n1CCn1c2ccccc2c2nc3ccccc3nc21`, the viability was 34.2% (active).

On to `COc1ccc(N2CCN(C(c3cccs3)c3nnnn3C3CCCC3)CC2)cc1` (stereo not given), for which the viability was 70% (inactive).

Turning to `CCc1ccc2c(CN(CC)Cc3nc4ccccc4c(=O)[nH]3)cc(=O)oc2c1`, the viability is 67.9% (inactive).

For `COc1ccc(OC)c(N(CC(=O)N2CCN(c3cc(Cl)ccc3C)CC2)S(C)(=O)=O)c1`, the viability is 75.9% (inactive).

Take `COC(=O)c1ccc(COc2ncnc3c(Cl)cc(Cl)cc23)o1`: the viability was 85.9% (inactive).

Regarding `O=C1CC(c2cccc(Cl)c2)Cc2nc(N3CCN(c4ccccc4)CC3)ncc21` (stereo not given), the viability is 91.3% (inactive).

For the compound `COc1ccccc1Oc1coc2c(CN3CCN(C)CC3)c(O)ccc2c1=O`, the viability was 99.5% (inactive).

As for `CCOC(=O)Nc1ccc2c(CN3C(=O)NC4(CCCC4)C3=O)cc(=O)oc2c1`, the viability was 88.3% (inactive).

Source of the values: PubChem BioAssay.
